Bioassay records (PubChem)
HIV Env fusion – HIV envelope-mediated fusion inhibition; HeLa-JRFL Env/CEM21 cell fusion, luciferase; inhibition, % at 12.3 µM; 360,000 tested, 1.1% active; AID 651610;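 active means mean replicate inhibition score of at least 50 and every replicate individually at or above 50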
Rtt109 HAT inh – C. albicans Rtt109 histone acetyltransferase inhibition | 330,000 tested, 0.16% active | AID 540336 | purified Rtt109/Vps75, ThioGlo CoA-SH fluorescence, 4 h | inhibition, % at 34.9 µM;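 active means inhibition of at least 50% in every replicate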
Target sequence (Q5AAJ8 whole entry, looked up): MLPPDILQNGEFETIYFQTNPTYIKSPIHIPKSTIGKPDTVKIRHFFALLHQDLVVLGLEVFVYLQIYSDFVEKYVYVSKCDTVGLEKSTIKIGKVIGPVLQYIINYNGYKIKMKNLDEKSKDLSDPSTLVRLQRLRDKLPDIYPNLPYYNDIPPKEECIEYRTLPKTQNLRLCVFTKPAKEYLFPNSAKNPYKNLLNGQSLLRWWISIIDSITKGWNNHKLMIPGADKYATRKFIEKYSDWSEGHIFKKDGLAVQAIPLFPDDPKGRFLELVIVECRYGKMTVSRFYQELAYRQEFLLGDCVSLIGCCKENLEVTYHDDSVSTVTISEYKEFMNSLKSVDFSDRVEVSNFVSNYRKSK
PglD inh – inhibitors of Campylobacter jejuni PglD acetyltransferase | AID 602405 | 360,000 tested, 0.098% active | inhibition, % at 12.5 µM | purified PglD enzyme, DTNB colorimetric CoA detection; in the data active means inhibition above about 16%, passing the limit was not always enough
SR-BI HDL uptake – inhibitors of mouse SR-BI mediated HDL lipid uptake | AID 488896 | Q61009 | inhibition, % at 12.5 µM | 320,000 tested, 0.96% active | ldlA[mSR-BI] CHO cells, DiI-HDL uptake fluorescence, 3 h;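 active means mean replicate inhibition of at least 70% and a set share of replicates each scoring 70 or more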
N-glyco inh – N-linked glycosylation inhibition | reporter increase, % at 12.5 µM | D54 ERlucT glycosylation luciferase reporter, 24 h; percent of 100 nM tunicamycin response | 360,000 tested, 0.23% active | AID 588692;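 active means mean luciferase reporter signal, scaled so untreated is 0 and the glycosylation-blocking control 100, at or above a set limit in every replicate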;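 further: luciferase carries N-glycosylation sites so blocking glycosylation raises the light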
SR-BI DiI-HDL act – SR-BI HDL lipid transfer activation. CHO ldlA[mSR-BI] cells, DiI-HDL uptake fluorescence, 3 h; 100 = double the neutral-control signal. 320,000 tested, 0.096% active. activation, % at 12.5 µM;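 active means mean replicate activation of at least 60% and every replicate at or above 60%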
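Material: SR-BI-overexpressing, LDLR-lacking CHO cells | Dosing: Single compound concentration, delivered by pin transfer | Probe or stimulus: Labelled HDL, 10 µg/mL | Signal: Bottom-read cell fluorescence after medium removal, ex 550/em 595 nm | Schedule: 3 h, 37 °C | Evaluation: HDL uptake via cellular fluorescence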
A number is an active result; – = inactive; · = no result shown; [ ] = dose if it differs, or a comment. This is a sample that favours compounds with a hit; in the whole collection about 1.9% have one here.

SMILES	HIV Env fusion	Rtt109 HAT inh	PglD inh	SR-BI HDL uptake	N-glyco inh	SR-BI DiI-HDL act
CC1Sc2ccc(S(=O)(=O)N3CCC(C(=O)NCC(C)c4ccccc4)CC3)cc2NC1=O (centres undefined)	–	–	–	–	–	133
O=C(N[C@H]1CC[C@@H](CC(=O)N2CCOCC2)O[C@H]1CO)c1ccc2c(c1)OCO2	–	·	–	·	·	·
CCCCn1c(SCC(=O)Nc2ccc3c(c2)OCCO3)nnc1C(CC)N(C)C (centres undefined)	·	–	–	–	–	–
Nc1ccn(C2OC(COC(=O)C34CC5CC(CC(C5)C3)C4)C(O)C2O)c(=O)n1 (centres undefined)	68	–	·	–	–	–
Cc1ccc(Nc2nc(N)nc(CN3CCN(Cc4ccc5c(c4)OCO5)CC3)n2)cc1Cl	69	–	–	–	–	–
C[C@H]1CN([C@@H](C)CO)C(=O)c2cc(-c3ccccc3F)cnc2O[C@H]1CN(C)C(=O)C1CCC1	–	·	–	·	·	·
CN(C)CCNc1ccc(CO)c2sc3ccc(O)cc3c(=O)c12	–	–	·	–	–	–
C[C@@H](NC(=O)C[C@@H]1CC[C@@H](NC(=O)C2CC2)[C@H](CO)O1)c1ccccc1	–	·	–	·	·	·
CC(C)OP(=O)(Nc1cccc2ccccc12)OC(C)C	94.3	–	·	–	–	–
COc1cc(/C=C2\SC(N)=NC2=O)cc(OC)c1	59	–	–	–	–	–
O=C(Nc1ccc(C(F)(F)F)cc1)Nc1ccc2c(c1)[C@@H]1C[C@H](CC(=O)N3CCc4ccccc4C3)O[C@H](CO)[C@@H]1O2	82[16.7 µM]	·	–	·	·	·
CC(NCC(O)COc1ccc2ccccc2c1)c1ccccc1 (centres undefined)	64.7	–	–	–	–	–
C=CCc1c(C)nc(-c2ccccc2)nc1Nc1ccccc1O	–	–	·	101	–	–
COc1ccc(CN(C)c2ncnc3sccc23)c(OC)c1OC	–	–	–	–	30	–
CCCN1C[C@H](C)[C@@H](OC)CN(C)C(=O)c2cc(NS(C)(=O)=O)ccc2OC[C@H]1C	–	·	–	·	·	·
CC(=O)c1sc2c(c1OC(=O)c1ccccc1)c(=O)n(-c1ccccc1)c(=S)n2-c1ccccc1	61.6	–	·	–	–	–
O=C(Cc1cccc(NC(=O)C2CCCN(C(=O)CCc3ccccc3)C2)c1)Nc1cccc(C(=O)N2CCCC2)c1 (centres undefined)	–	–	–	78	–	–
COc1ccc(NC(=O)c2sc3nc(-c4cccnc4)ccc3c2N)cc1OC	–	–	–	74	–	–
O=C(/C=C/c1cccnc1)c1ccc([N+](=O)[O-])cc1	–	–	–	·	35	·
COCC#Cc1cnc2c(c1)C(=O)N([C@@H](C)CO)C[C@H](C)[C@H](CN(C)C)O2	–	·	–	·	·	·
CCOc1ccc(C(=O)n2cc(C(=O)OC)c3ccccc32)cc1OCC	–	–	–	81	–	–
O=C(C[C@H]1CC[C@H]2[C@@H](COC[C@@H](O)CN2Cc2ccccc2)O1)N1CCOCC1	–	·	–	·	·	·
O=c1cc(O)c2sc(Nc3ccc(F)c(Cl)c3)nc2[nH]1	68	–	·	–	–	–
Cc1cc(C)nc(NN=CC2=C(N3CCOCC3)/C(=C/c3ccc(Cl)cc3)CC2)n1	–	–	·	76	–	–
CS(=O)(=O)Nc1ccc2c(c1)[C@H]1C[C@@H](CC(=O)NCCN3CCCCC3)O[C@@H](CO)[C@H]1O2	67[16.7 µM]	·	–	·	·	·
SMILES	HIV Env fusion	Rtt109 HAT inh	PglD inh	SR-BI HDL uptake	N-glyco inh	SR-BI DiI-HDL act
CC(C)NC(=O)N(C)C[C@@H]1OCCCC[C@@H](C)Oc2ccc(NC(=O)CCC(F)(F)F)cc2C(=O)N([C@H](C)CO)C[C@H]1C	–	·	·	·	·	·
C=CCOc1ccccc1/C=N/NC(=O)c1ccc(Cl)cc1Cl	–	–	–	–	–	–
CN(c1cccc(NC(=O)CN(c2ccc(C34CC5CC(CC(C5)C3)C4)cc2)S(C)(=O)=O)c1)S(C)(=O)=O	·	–	–	–	–	76
COc1cc(C(=O)Oc2ccccc2/C=N/NC(=O)c2ccc(Cl)cc2Cl)cc(OC)c1OC	·	–	–	82	–	–
Cc1ccc(-n2nnnc2SCn2nnc3ccccc3c2=O)c(C)c1	75.5	–	–	–	–	–
CC(C)NC(=O)Nc1ccc2c(c1)C(=O)N([C@H](C)CO)C[C@@H](C)[C@H](CN(C)S(=O)(=O)c1cccs1)OCCCC[C@H](C)O2	–	·	–	·	·	·
O=C(CN1CCN(c2ncc(C(F)(F)F)cc2Cl)CC1)N1CCN(c2ncc(C(F)(F)F)cc2Cl)CC1	95	–	–	–	–	–
CCOc1ccc(-c2cc(CCCC(=O)Nc3cccc(OC)c3)no2)cc1	76	–	–	–	–	–
CCNC(=O)C[C@H]1CC[C@@H]2[C@@H](COc3ccc(NS(C)(=O)=O)cc3C(=O)N2C)O1	–	·	–	·	·	·
NC(=O)c1ccc(NC(=O)c2ccc(COc3ccccc3Br)cc2)cc1	–	–	–	–	–	–
C[C@@]12C(=O)N(CC3CCCO3)CC(=O)N1[C@H]1c3cc(Cl)ccc3OC[C@@H]1[C@@H]2c1ccccc1 (some centres undefined)	79.9	–	–	–	–	–
O=C(NCC1CCCO1)c1cc(-c2ccccc2)on1 (centres undefined)	·	·	–	–	34	–
CC(=O)N1[C@@H]2CN(C(=O)c3ccccc3)c3ccccc3[C@@H]2[C@@H]1CO	·	·	–	·	·	·
COc1cc(C(=O)N2CCCc3ccccc32)c([N+](=O)[O-])cc1OC	–	–	–	–	–	–
O=C(C[C@@H]1CC[C@H](NC(=O)c2cccc(F)c2)[C@H](CO)O1)NCc1ccc(Oc2ccccc2)cc1	62[16.7 µM]	·	–	·	·	·
C[C@@H]1CN([C@@H](C)CO)C(=O)c2cc(NS(=O)(=O)c3cccs3)ccc2O[C@@H]1CN(C)S(=O)(=O)c1cccs1	–	·	·	·	·	·
COc1ccc(-c2c(S(=O)(=O)c3ccccc3)cnn2-c2ccccc2)cc1	63	–	–	–	–	–
C[C@@H]1CN([C@H](C)CO)C(=O)c2cc(NC(=O)Nc3ccc4c(c3)OCO4)ccc2O[C@@H](C)CCCCO[C@H]1CN(C)Cc1ccccc1	–	·	–	·	·	·
O=C(C[C@H]1C[C@H]2c3cc(NC(=O)c4ccc5c(c4)OCO5)ccc3O[C@H]2[C@H](CO)O1)NCc1ccc(Oc2ccccc2)cc1	73[16.7 µM]	·	–	·	·	·
CN=C1SC(CC(=O)Nc2ccccc2F)C(=O)N1/N=C/c1ccc(O)c(OC)c1 (centres undefined)	–	–	·	74	–	–
C[C@@]12C(=O)Nc3ccc(Br)cc3C(=O)N1[C@H]1c3ccccc3OC[C@@H]1[C@@H]2c1ccccc1	·	–	–	–	27	–
CN(C)CC(=O)Nc1ccc2c(c1)[C@@H]1C[C@@H](CC(=O)NC3CCCCC3)O[C@@H](CO)[C@@H]1O2	–	·	–	·	·	·
CCOc1ccccc1N1CCN(C(=O)c2ccncc2)CC1	–	51.5	·	–	–	–
Cc1noc(C)c1NC(=O)N(C)C[C@@H]1OCCCC[C@@H](C)Oc2ccc(NC(=O)Nc3ccccc3)cc2C(=O)N([C@@H](C)CO)C[C@@H]1C	–	·	–	·	·	·
N=c1ccn(CC(=O)c2ccc(-c3ccccc3)cc2)cc1	69	–	·	–	–	–
